Screening data (PubChem BioAssay)
EBI2 block: EBI2 receptor antagonists, beta-arrestin recruitment, primary screen, cell-based, luminescence, 7a,25-OHC stimulation, uHTS; inhibition, % at 5 µM; G-protein coupled receptor 183 (Homo sapiens), P32249; 7a,25-OHC stimulated; hit rate 0.81% among 360,000; in the data active = inhibition above about 38%;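 note: enzyme fragment complementation signal reports receptor beta-arrestin coupling in cells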
APJ antagonist: antagonists of human apelin receptor APJ, primary screen, CHO-K1 cells, beta-arrestin complementation, luminescence | P35414 | inhibition, % at 20 µM | hit rate 0.32% among 330,000;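 active = inhibition above about 40% at 20 µM, limit read from the data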;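 note: cells challenged with 10 nM apelin-13 agonist together with compound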
CXCR6 block: CXCR6 receptor inhibitors, primary screen, cell-based, beta-arrestin, luminescence, CHO-K1 PathHunter, 1536-well. C-X-C chemokine receptor type 6 (Homo sapiens), O00574. inhibition, % at 20 µM. hit rate 0.36% among 360,000; in the data active = inhibition above about 34%, passing the limit was not always enough;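 note: antagonist mode with CXCL16 agonist at 10 nM final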
Target sequence (O00574 whole entry, looked up): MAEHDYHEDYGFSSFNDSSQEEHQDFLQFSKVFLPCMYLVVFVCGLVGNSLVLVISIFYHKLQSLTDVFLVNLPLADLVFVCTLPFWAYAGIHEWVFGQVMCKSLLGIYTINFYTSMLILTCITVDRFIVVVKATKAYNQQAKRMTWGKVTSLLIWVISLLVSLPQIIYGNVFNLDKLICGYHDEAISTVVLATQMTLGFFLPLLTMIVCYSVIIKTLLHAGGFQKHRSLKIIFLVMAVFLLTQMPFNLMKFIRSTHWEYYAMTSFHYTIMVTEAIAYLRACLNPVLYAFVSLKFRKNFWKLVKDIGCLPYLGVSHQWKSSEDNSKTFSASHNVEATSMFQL
CCR6 antagonist: CCR6 receptor antagonists, primary screen, cell-based, CHO-K1, luminescence, beta-arrestin, uHTS | C-C chemokine receptor type 6 (Homo sapiens), P51684 | CHO-K1 CCR6 PathHunter beta-arrestin, CCL20-stimulated | inhibition, % at 20 µM | hit rate 0.49% among 340,000 | AID 493098, 2011;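 active = compounds whose inhibition of the agonist-driven luminescence signal at 20 µM reaches about 50%, limit read from the data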;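 note: cells stimulated with CCL20 at 14 nM final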
APJ ag: agonists of human apelin receptor APJ, primary screen, CHO-K1 cells, PathHunter beta-arrestin, luminescence; 0% DMSO wells, 100% apelin; P35414; activation, % at 20 µM; hit rate 0.11% among 330,000;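 active = activation more than six SD over the plate average, tested at 20 µM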
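Incubation: overnight seeding, 90 min compound at 25 °C, 1 h detection; test system: PathHunter CHO-K1 APJ (AGTRL-1) beta-arrestin reporter cells; amount: 1000 cells/well; doses: one dose, 20 µM compound, 1% DMSO; measured by: beta-gal luminescence; measure: agonist-driven arrestin binding to APJ; benchmarks: negative DMSO alone, positive Apelin-13 at 10 nM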
Numbers stand for hits; i = inactive; nt = no result given. An excerpt weighted towards active compounds, which were near 1.5% of everything screened.

SMILES | EBI2 block | APJ antagonist | CXCR6 block | CCR6 antagonist | APJ ag
C=CCSc1nc2ccccc2n1C(=O)/C=C/c1cc(OC)c(OC)c(OC)c1 | 56 | i | i | i | i
COc1ccc2cc(C#N)c(SCC(=O)N3CC(=O)Nc4ccccc43)nc2c1 | 73.8 | i | i | i | i
C=C(CN(C)C)C(=O)c1ccc(OC2OC(COC(C)=O)C(OC(C)=O)C(OC(C)=O)C2OC(C)=O)cc1 (configuration not stated) | 72 | nt | 90 | 100 | nt
COc1cc(/C=C2\C(=O)N(c3ccc(NC(C)=O)cc3)N=C2c2ccccc2)ccc1O | i | i | 46.0 | i | i
CN(Cc1ccccc1)C(=S)NC(=O)C1CCCCC1 | i | i | i | i | i
CCN(CC)CCn1c(NC(=O)c2ccccc2O)nc2ccccc21 | i | i | 57 | nt | i
NC(=S)N/N=C/c1ccccc1 | i | i | i | i | i
C=CCc1cccc(CNn2cnnc2)c1O | i | i | 61.5 | i | i
O=C1C(SCCO)=C(SCCO)C(=O)c2ccccc21 | i | i | 102.8 | 107.7 | i
Cc1ccc(S(=O)(=O)c2c(N)n(/N=C/c3ccco3)c3nc4ccccc4nc23)cc1C | 46.1 | i | i | i | i
CCCCCCN1C=C/C(=C\C=C(C#N)C#N)c2ccccc21 | i | 65.2 | 61.4 | 76.5 | i
NC(N)=N/N=C/c1ccccc1 | i | i | i | i | i
O=C1c2cccc([N+](=O)[O-])c2C(=O)N1C1CCCCC1 | i | i | i | i | i
Cc1cc(C)cc(N2C(=O)C=CC2=O)c1 | i | nt | 95.3 | nt | nt
Nc1ccn([C@@H]2O[C@H](CNCc3cccc(OC4CCCC4)c3)[C@@H](O)[C@H]2O)c(=O)n1 | i | nt | i | nt | nt
COC1=CC(=O)C=C(OC)C1=O | i | nt | 81 | 86 | nt
CCN(CC)c1ccc(/C=C2/C(=O)c3ccc(C(=O)O)cc3C2=O)cc1 | i | nt | 55.5 | 77.3 | nt
COc1cccc(C(C(=O)NC2CCCC2)N2CCN(c3ncccc3C#N)CC2)c1OC (configuration not stated) | i | nt | nt | nt | nt
Oc1ccc(/C=N/Nc2ccnc3cc(Cl)ccc23)c(O)c1O | i | i | i | i | i
CC(C)(C)c1ccc(OCC(=O)NNC(=S)NC(=O)c2ccco2)c(Br)c1 | i | i | i | 55.6 | i
O=C(NC(=S)N1CCN(c2ccc(Cl)cc2[N+](=O)[O-])CC1)c1cccs1 | i | nt | 43.2 | nt | nt
O=C(Cn1nc(C(F)F)cc1C(F)F)NNC(=S)Nc1ccc([N+](=O)[O-])cc1 | i | 48.7 | i | i | i
CCCCC[C@H](C)N1C[C@@H](COCc2ccccc2)Oc2cc(N3CCC[C@@H]3COC)ccc2S1(=O)=O | i | nt | i | nt | nt
COc1ccccc1N1CCN(Cc2ccc(O)c3ncccc23)CC1 | 72.6 | i | i | i | i
O=C(NCCc1cn2cccnc2n1)C1CCC(=O)N(Cc2ccccc2F)C1 (configuration not stated) | i | nt | i | nt | nt
SMILES | EBI2 block | APJ antagonist | CXCR6 block | CCR6 antagonist | APJ ag
CCC(O)(CC)C(=O)N/N=C/c1cc(Br)cc(Br)c1O | 64 | i | i | i | i
COC(=O)[C@]1(Cc2ccccc2)N[C@H](CN(C)C(=O)Nc2ccc(OC)cc2)[C@@H]2C(=O)N(C)C(=O)[C@@H]21 | i | i | i | i | i
Cc1occc1-c1nnc(SCC(N)=O)n1Cc1ccccc1 | i | i | i | i | i
COc1ccc(OC)c(S(=O)(=O)ON2C(=O)c3ccccc3C2=O)c1 | i | i | i | 56.9 | i
Nc1nc(-c2ccccc2)c(N=Nc2ccccc2Cl)s1 | i | i | 57.1 | 62.5 | i
Cc1nc2ccc(C(=O)N/N=C/c3cc([N+](=O)[O-])ccc3O)cc2[nH]1 | i | i | i | 59 | i
O=C1OC(C(Cl)(Cl)Cl)Nc2ccccc21 (configuration not stated) | i | nt | i | nt | nt
N#CC(C#N)=C1C=CC=CN1/C(=C\c1ccco1)C(=O)c1ccc(Cl)cc1 | 73.6 | nt | 102.9 | 116.9 | nt
COc1ccc(C(c2nnnn2C(C)(C)C)N2CCN(C/C=C/c3ccccc3)CC2)cc1 (configuration not stated) | i | nt | i | nt | nt
CC(=NNc1nc2ccccc2o1)c1ncccn1 | 54.6 | nt | i | i | nt
CC1CCCN(S(=O)(=O)c2cc(C(=O)NCCc3ccc(S(N)(=O)=O)cc3)ccc2Cl)C1 (configuration not stated) | i | nt | i | i | nt
O=S(=O)(Nc1ccc(N=Nc2ccc(O)c3ccccc23)cc1)c1ccccc1 | 47 | i | i | 61 | i
CC(C)CNC(=O)c1cccc2c(-c3cccc(C(N)=O)c3)coc12 | i | nt | i | nt | nt
COc1ccc(NC(=O)C2Cc3c(-c4ccc5c(c4)OCO5)ccnc3O2)cc1 (configuration not stated) | i | nt | i | nt | nt
COc1ccc(NC(=S)NC(NC(=O)c2cccc(Cl)c2)C(Cl)(Cl)Cl)c([N+](=O)[O-])c1 (configuration not stated) | i | i | i | 58.0 | i
CCOC(=O)Cn1c(=NC(=O)C2COc3ccccc3O2)sc2cc(S(N)(=O)=O)ccc21 (configuration not stated) | i | i | i | i | i
CCCCOc1cccc(C(=O)NC(=S)Nc2cccc(C(F)(F)F)c2)c1 | i | i | i | 51 | i
O=C(Oc1c(Cl)cc(Cl)c2cccnc12)c1cccc([N+](=O)[O-])c1 | i | i | i | 68.4 | i
Cc1ccccc1Oc1cc(-n2ncc(Cl)c(Cl)c2=O)ncn1 | 68 | nt | 46 | 65 | nt
COc1ccc(NC(=O)c2cc(F)cc(F)c2)cc1Cl | i | i | i | i | i
CC(=O)Oc1ccc(N2C(=O)c3cccc4c([N+](=O)[O-])ccc(c34)C2=O)cc1 | i | i | i | 65 | i
O=C(CCCN1C(=O)/C(=C/c2ccccc2Cl)SC1=S)NNC(=O)c1ccccc1 | 42 | i | i | i | i
O=C(NCCc1ccc(C(F)(F)F)cc1)C1CC(=O)N(Cc2ccccc2)C1 (configuration not stated) | i | i | i | i | i
COc1ccc(S(=O)(=O)NC(C)C(=O)Nc2ccc3c(c2)OCO3)cc1OC (configuration not stated) | i | i | i | i | i
COc1cc(/C=C2/C(=O)N(c3ccc(Br)cc3)N=C2C)cc([N+](=O)[O-])c1O | nt | 48 | nt | nt | i
SMILES | EBI2 block | APJ antagonist | CXCR6 block | CCR6 antagonist | APJ ag
Cc1ccc(S(=O)(=O)N2CCN(C(=O)CCOc3cc(C)ccc3C)CC2)cc1 | i | i | i | i | i
NC(N)=N/N=C/c1cccc([N+](=O)[O-])c1O | i | i | i | i | i
COC(=O)c1cccc(NC(=O)Nc2ccc(Cl)cc2Cl)c1 | i | i | i | i | i
CCOc1cc(/C=N/N=C/c2ccc(O)c(OCC)c2)ccc1O | i | i | i | i | i
O=C(NNC(=O)c1cccc(Br)c1)Nc1ccc(Cl)cc1 | i | i | i | i | i
CN(C)C(=O)c1cccc(-c2cnc3c(NC=O)cc(-c4ccccc4N(C)C)cn23)c1 | i | nt | i | nt | nt
O=c1c2c([N+](=O)[O-])cc([N+](=O)[O-])cc2sn1-c1ccc(Br)cc1 | 78.1 | i | i | 50.1 | i
COC1=C(Br)C(=O)c2ncccc2C1=O | i | nt | 59 | 79 | nt
